Reference: ChEMBL document CHEMBL1121923, “N2- and C-7 substituted actinomycin D analogues: synthesis, DNA-binding affinity, and biochemical and biological properties. Structure-activity relationship” (J Med Chem, 1981)

Key:
P388 [1] = test: Concentration required for 50% inhibition of incorporation of labeled thymidine by p388 cells for synthesis of DNA (in vitro); Not determined because of lack of DNA binding; type: functional, cell-based; settings: Mus musculus
P388 [2] = test: Concentration required for 50% inhibition of incorporation of labeled uridine by P388 cells for the synthesis of RNA (in vitro); Not determined because of lack of DNA binding; type: functional, cell-based; settings: Mus musculus
P388 [3] = test: Concentration of compound required for 50% inhibition of synthesis of RNA in cultured P388 cells; type: functional; settings: Mus musculus, read-out: ED50 (the source's name)
P388 [4] = test: Concentration of compound required for 50% inhibition of synthesis of DNA in cultured P388 cells; type: functional; settings: Mus musculus, read-out: ED50 (the source's name)
P388 [5] = test: Concentration of compound required for 50% inhibition of incorporation of labeled thymidine by p388 cells for synthesis of DNA (in vitro); Solubility too low; type: functional, cell-based; settings: Mus musculus
Calf thymus DNA [6] = test: Apparent binding constant against calf thymus DNA-drug complex; d indicates solubility too low for determination; type: nucleic-acid assay; settings: Bos taurus
In short: (§1)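 Calf thymus DNA; apparent binding constant and apparent number of drug binding sites per base pair, taken from a Scatchard plot of binding isotherms obtained by spectral titration. Run in 0.01 M phosphate buffer, pH 7.0, at 20 °C.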

P388 [7] = test: Concentration of compound required for 50% inhibition of incorporation of labeled uridine by P388 cells for the synthesis of RNA (in vitro); Solubility too low; type: functional, cell-based; settings: Mus musculus
Calf thymus DNA [8] = test: Apparent number of binding sites per base pairs in DNA; d indicates solubility too low for determination; type: nucleic-acid assay; settings: Bos taurus; in short: as §1

Row | Structure (SMILES) | ED50 (P388 [1]) | ED50 (P388 [2]) | also measured
1 | CCCCCCNc1c(C(=O)N[C@H]2C(=O)N[C@@H](C(C)C)C(=O)N3CCC[C@H]3C(=O)N(C)CC(=O)N(C)[C@H](C(C)C)C(=O)O[C@H]2C)c2nc3c(C(=O)N[C@@H]4C(=O)N[C@H](C(C)C)C(=O)N5CCC[C@@H]5C(=O)N(C)CC(=O)N(C)[C@@H](C(C)C)C(=O)O[C@@H]4C)ccc(C)c3oc-2c(C)c1=O | Not measurable | Not measurable | 
2 | Cc1c2oc3c(C)c(O)c(N)c(C(=O)N[C@@H]4C(=O)N[C@H](C(C)C)C(=O)N5CCC[C@H]5C(=O)N(C)CC(=O)N(C)[C@@H](C(C)C)C(=O)O[C@@H]4C)c3nc-2c(C(=O)N[C@@H]2C(=O)N[C@H](C(C)C)C(=O)N3CCC[C@H]3C(=O)N(C)CC(=O)N(C)[C@@H](C(C)C)C(=O)O[C@@H]2C)c/c1=N/Cc1ccc(Cl)c(Cl)c1 |  |  | EC50 (P388 [3]): 96 nM; EC50 (P388 [4]): 418 nM
3 | CCCCCCCCCNc1c(C(=O)N[C@H]2C(=O)N[C@@H](C(C)C)C(=O)N3CCC[C@H]3C(=O)N(C)CC(=O)N(C)[C@H](C(C)C)C(=O)O[C@H]2C)c2nc3c(C(=O)N[C@@H]4C(=O)N[C@H](C(C)C)C(=O)N5CCC[C@@H]5C(=O)N(C)CC(=O)N(C)[C@@H](C(C)C)C(=O)O[C@@H]4C)ccc(C)c3oc-2c(C)c1=O | Not measurable | Not measurable | 
4 | CCCCCCCCC/N=c1/cc(C(=O)N[C@@H]2C(=O)N[C@H](C(C)C)C(=O)N3CCC[C@@H]3C(=O)N(C)CC(=O)N(C)[C@@H](C(C)C)C(=O)O[C@@H]2C)c2nc3c(C(=O)N[C@H]4C(=O)N[C@@H](C(C)C)C(=O)N5CCC[C@H]5C(=O)N(C)CC(=O)N(C)[C@H](C(C)C)C(=O)O[C@H]4C)c(N)c(O)c(C)c3oc-2c1C |  |  | ED50 (P388 [5]): Solubility too low; K app (Calf thymus DNA [6]): Not measurable; ED50 (P388 [7]): Solubility too low; Bapp (Calf thymus DNA [8]): Not measurable
5 | Cc1c2oc3c(C)ccc(C(=O)N[C@@H]4C(=O)N[C@H](C(C)C)C(=O)N5CCC[C@@H]5C(=O)N(C)CC(=O)N(C)[C@@H](C(C)C)C(=O)O[C@@H]4C)c3nc-2c(C(=O)N[C@H]2C(=O)N[C@@H](C(C)C)C(=O)N3CCC[C@H]3C(=O)N(C)CC(=O)N(C)[C@H](C(C)C)C(=O)O[C@H]2C)c(NCCCCCCCCN)c1=O | Not measurable | Not measurable | 
6 | CCCCCCCCCCCNc1c(C(=O)N[C@H]2C(=O)N[C@@H](C(C)C)C(=O)N3CCC[C@H]3C(=O)N(C)CC(=O)N(C)[C@H](C(C)C)C(=O)O[C@H]2C)c2nc3c(C(=O)N[C@@H]4C(=O)N[C@H](C(C)C)C(=O)N5CCC[C@@H]5C(=O)N(C)CC(=O)N(C)[C@@H](C(C)C)C(=O)O[C@@H]4C)ccc(C)c3oc-2c(C)c1=O | Not measurable | Not measurable | 
